Test results from ChEMBL document CHEMBL4014307, “Diindolylmethane Derivatives: Potent Agonists of the Immunostimulatory Orphan G Protein-Coupled Receptor GPR84” (J Med Chem, 2017).
pEC50: −log10 of the molar value. Each block holds one molecule with its values, some of them ahead of it. Active and inactive are the calls of the source.

Experiments:
[1] = target: T1, G-protein coupled receptor 84 (Homo sapiens, UniProt Q9NQS5); test: Agonist activity at Gi coupled human GPR84 expressed in CHO cells assessed as inhibition of forskolin-induced cAMP accumulation at 10 uM after 15 mins in presence of [3H]-cAMP by radiometric assay relative to decanoic acid; assay type: functional, cell-based
How it was run: (§1)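 Forskolin (10 µM) added with or without test compound for 15 min. Cells lysed in hot (90 °C) EDTA/Triton X-100 solution. cAMP measured radiometrically with bovine adrenal binding protein and [³H]cAMP, expressed as % of forskolin-alone response.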

[2] = target: T1, G-protein coupled receptor 84; test: Agonist activity at Gi coupled human GPR84 expressed in CHO cells assessed as inhibition of forskolin-induced cAMP accumulation after 15 mins in presence of [3H]-cAMP by radiometric assay; assay type: functional, cell-based; how it was run: as §1
[3] = target: T1, G-protein coupled receptor 84; test: Agonist activity at human GPR84 expressed in CHO cells assessed as beta-arrestin recruitment after 90 mins by beta-galactosidase complementation assay; assay type: cell-based
How it was run: (§2)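 CHO cells co-expressing human GPR84–β-galactosidase fragment and β-arrestin–complementary fragment, 20,000 per well. Compounds in DMSO (final ≤1 %) added for 90 min, then detection reagent for 60 min at rt; luminescence read. Three to five independent experiments in duplicate.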

[4] = target: T1, G-protein coupled receptor 84; test: Agonist activity at human GPR84 expressed in CHO cells assessed as beta-arrestin recruitment at 10 uM after 90 mins by beta-galactosidase complementation assay relative to embelin; assay type: cell-based; how it was run: as §2
[5] = target: T1, G-protein coupled receptor 84; test: Antagonist activity at Gi coupled human GPR84 expressed in CHO cells assessed as inhibition of decanoic acid-induced receptor activation at 10 uM; assay type: cell-based
[6] = target: T2, Free fatty acid receptor 1 (Homo sapiens, UniProt O14842); test: Agonist activity at Gq protein coupled human FFAR1 expressed in human 1321N1 cells assessed as induction of intracellular calcium level at 10 uM measured at 1.2 secs time interval by Fluo-4-AM dye based fluorescence assay; assay type: functional, cell-based
How it was run: (§3)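 1321N1 astrocytoma cells retrovirally expressing human FFAR1, 50,000 per well, loaded 60 min at rt in dark with 3 µM Fluo-4-AM and 0.06 % Pluronic F-127 in HBSS. Compounds at 10 µM final; antagonist mode uses 30 min preincubation before TUG-424 (final 1 µM). Fluorescence at 520 nm (excitation 485 nm), 90 reads at 1.2 s intervals. Normalized to TUG-424 at 10 µM (agonist) or 1 µM (antagonist).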

[7] = target: T3, Free fatty acid receptor 4 (Homo sapiens) (UniProt Q5NUL3); test: Agonist activity at human FFAR4 expressed in CHO cells assessed as beta-arrestin recruitment at 10 uM after 90 mins by beta-galactosidase complementation assay; assay type: cell-based
T3 sequence (whole entry): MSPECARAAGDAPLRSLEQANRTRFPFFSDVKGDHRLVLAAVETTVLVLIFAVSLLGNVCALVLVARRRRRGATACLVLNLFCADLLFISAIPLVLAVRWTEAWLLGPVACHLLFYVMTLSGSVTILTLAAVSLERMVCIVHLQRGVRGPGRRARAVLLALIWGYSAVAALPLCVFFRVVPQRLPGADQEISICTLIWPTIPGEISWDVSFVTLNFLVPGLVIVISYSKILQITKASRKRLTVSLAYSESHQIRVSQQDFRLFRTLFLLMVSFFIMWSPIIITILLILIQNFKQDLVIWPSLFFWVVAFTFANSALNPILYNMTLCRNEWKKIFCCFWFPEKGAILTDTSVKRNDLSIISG
How it was run: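 Human FFAR4 in CHO β-galactosidase complementation cells, 30,000 per well, serum-free F12 ~4 h before assay; final DMSO 1 %, compounds 10 µM. Agonist mode: 90 min with agonist, then detection 60 min rt dark; luminescence. 3–4 experiments in duplicate.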

[8] = target: T3, Free fatty acid receptor 4 (Homo sapiens); test: Antagonist activity at human FFAR4 expressed in CHO cells assessed as inhibition of TUG-89-induced beta-arrestin recruitment at 10 uM preincubated for 30 mins followed by TUG-89 addition measured after 90 mins by beta-galactosidase complementation assay; assay type: cell-based
[9] = target: T2, Free fatty acid receptor 1; test: Antagonist activity at Gq protein coupled human FFAR1 expressed in human 1321N1 cells assessed as inhibition of TUG-424-induced intracellular calcium level preincubated for 30 mins followed by TUG-424 addition measured at 1.2 secs time interval by Fluo-4-AM dye based fluorescence assay; assay type: functional, cell-based; how it was run: as §3
[10] = target: T1, G-protein coupled receptor 84; test: Agonist activity at Gi coupled human GPR84 expressed in CHO cells assessed as inhibition of forskolin-induced cAMP accumulation up to 100 uM preincubated for 5 mins followed by forskolin addition measured after 15 mins in presence of [3H]-cAMP by radiometric assay; assay type: functional, cell-based
How it was run: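 Concentration-response in CHO-hGPR84 cells. Compound preincubated 5 min, then forskolin 10 µM added for a further 15 min. Maximal forskolin-induced cAMP without agonist set as 100 %. […] Mean ± SEM of 3 independent experiments in duplicate.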

T2 sequence (O14842 whole entry): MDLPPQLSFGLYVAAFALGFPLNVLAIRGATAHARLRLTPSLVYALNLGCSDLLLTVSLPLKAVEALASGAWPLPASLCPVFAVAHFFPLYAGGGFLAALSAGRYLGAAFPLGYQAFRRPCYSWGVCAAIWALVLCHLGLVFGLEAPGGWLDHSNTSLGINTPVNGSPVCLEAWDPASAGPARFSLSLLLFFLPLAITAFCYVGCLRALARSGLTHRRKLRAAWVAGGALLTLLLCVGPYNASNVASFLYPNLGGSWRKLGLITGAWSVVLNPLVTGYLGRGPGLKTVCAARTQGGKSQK
T1 sequence (Q9NQS5 whole entry): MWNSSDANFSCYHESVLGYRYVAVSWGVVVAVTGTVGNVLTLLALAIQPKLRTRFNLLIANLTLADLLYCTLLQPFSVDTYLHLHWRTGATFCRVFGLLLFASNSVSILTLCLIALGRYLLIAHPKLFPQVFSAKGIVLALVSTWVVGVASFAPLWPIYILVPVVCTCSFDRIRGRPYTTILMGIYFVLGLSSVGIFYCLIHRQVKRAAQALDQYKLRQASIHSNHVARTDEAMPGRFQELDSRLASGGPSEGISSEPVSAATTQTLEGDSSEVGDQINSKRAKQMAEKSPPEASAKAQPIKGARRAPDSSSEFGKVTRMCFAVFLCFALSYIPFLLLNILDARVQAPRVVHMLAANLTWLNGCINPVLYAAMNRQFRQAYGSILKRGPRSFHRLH

SMILES: c1cnc2[nH]cc(Cc3c[nH]c4ncccc34)c2c1
Emax [1]: -12%
pEC50 [2]: < 5.00
pEC50 [3]: 5.64
Emax [4]: 115%
inhibition [5]: inactive
Activity [6]: inactive
Activity [7]: inactive
inhibition [8]: inactive

SMILES: CCCC(c1c[nH]c2ccccc12)c1c[nH]c2ccccc12
Emax [1]: -24%
pEC50 [2]: < 5.00
pEC50 [3]: 5.22
Emax [4]: 199%
inhibition [5]: inactive
Activity [6]: inactive
Activity [7]: inactive
pEC50 [9]: 5.06
inhibition [8]: inactive

SMILES: CC(C)C(c1c[nH]c2ccccc12)c1c[nH]c2ccccc12
Emax [1]: 16%
pEC50 [2]: < 5.00
pEC50 [3]: 5.14
Emax [4]: 167%
inhibition [5]: inactive
Activity [6]: inactive
Activity [7]: inactive
pEC50 [9]: 5.05
inhibition [8]: inactive

SMILES: Cn1cc(Cc2cn(C)c3ccccc23)c2ccccc21
Emax [1]: -37%
pEC50 [2]: < 5.00
pEC50 [3]: < 5.00
Emax [4]: -3%
inhibition [5]: inactive
Activity [6]: inactive
Activity [7]: inactive
inhibition [8]: inactive

SMILES: Cn1cc(Cc2c[nH]c3ccccc23)c2ccccc21
Emax [1]: 43%
pEC50 [2]: ≤ 5.00
pEC50 [3]: < 5.00
Emax [4]: 8%
inhibition [5]: inactive
Activity [6]: inactive
Activity [7]: inactive
inhibition [8]: inactive

SMILES: Cc1ccc(C(c2c[nH]c3ccccc23)c2c[nH]c3ccccc23)cc1
Emax [1]: 2%
pEC50 [2]: < 5.00
pEC50 [3]: < 5.00
Emax [4]: 10%
inhibition [5]: inactive
Activity [6]: inactive
Activity [7]: inactive
inhibition [8]: inactive

SMILES: c1ccc2c(c1)[nH]c1cc3c(cc12)[nH]c1ccccc13
inhibition [10]: inactive

SMILES: Clc1ccc2c(Cc3c[nH]c4cc(Cl)ccc34)c[nH]c2c1
Emax [1]: 4%
pEC50 [2]: < 5.00
pEC50 [3]: 5.27
Emax [4]: 118%
inhibition [5]: inactive
Activity [6]: inactive
Activity [7]: inactive
inhibition [8]: inactive

SMILES: CC(c1c[nH]c2cccc(F)c12)c1c[nH]c2cccc(F)c12
Emax [1]: 5%
pEC50 [2]: < 5.00
pEC50 [3]: < 5.00
Emax [4]: 34%
inhibition [5]: inactive
Activity [6]: inactive
Activity [7]: inactive
inhibition [8]: inactive

SMILES: CCCCC(c1c[nH]c2ccccc12)c1c[nH]c2ccccc12
Emax [1]: -4%
pEC50 [2]: < 5.00
pEC50 [3]: < 5.00
Emax [4]: -3%
inhibition [5]: inactive
Activity [6]: inactive
Activity [7]: inactive
inhibition [8]: inactive

SMILES: Cc1[nH]c2ccccc2c1Cc1c(C)[nH]c2ccccc12
Emax [1]: 42%
pEC50 [2]: ≤ 5.00
pEC50 [3]: < 5.00
Emax [4]: 23%
inhibition [5]: inactive
Activity [6]: inactive
Activity [7]: inactive
inhibition [8]: inactive

SMILES: Oc1ccc(C(c2c[nH]c3ccccc23)c2c[nH]c3ccccc23)cc1
Emax [1]: 7%
pEC50 [2]: < 5.00
pEC50 [3]: < 5.00
Emax [4]: -5%
inhibition [5]: inactive
Activity [6]: inactive
Activity [7]: inactive
inhibition [8]: inactive

SMILES: OCc1c[nH]c2ccccc12
inhibition [10]: inactive

SMILES: O=C1Nc2ccccc2C1=Cc1ccc2[nH]ccc2c1
Emax [1]: -16%
pEC50 [2]: < 5.00
pEC50 [3]: < 5.00
Emax [4]: -7%
inhibition [5]: inactive
Activity [6]: inactive
Activity [7]: inactive
inhibition [8]: inactive

SMILES: c1cc2c(c(C(c3c[nH]c4ccccc34)c3c[nH]c4ccccc34)c1)OCO2
Emax [1]: 0%
pEC50 [2]: < 5.00
pEC50 [3]: < 5.00
Emax [4]: 7%
inhibition [5]: inactive
Activity [6]: inactive
Activity [7]: inactive
inhibition [8]: inactive

SMILES: CC(c1c[nH]c2ccccc12)c1c[nH]c2ccccc12 [VIBRINDOLE A]
Emax [1]: -5%
pEC50 [2]: < 5.00
pEC50 [3]: < 5.00
Emax [4]: 3%
inhibition [5]: inactive
Activity [6]: inactive
Activity [7]: inactive
inhibition [8]: inactive

Now from value to molecule:

Emax [1]: -17%
pEC50 [2]: < 5.00
pEC50 [3]: < 5.00
Emax [4]: -22%
inhibition [5]: inactive
Activity [6]: inactive
Activity [7]: inactive
inhibition [8]: inactive
SMILES: O=C1Nc2ccccc2/C1=C/c1c[nH]c2ccccc12

Emax [1]: 28%
pEC50 [2]: ≤ 5.00
pEC50 [3]: < 5.00
Emax [4]: -5%
inhibition [5]: inactive
Activity [6]: inactive
Activity [7]: inactive
inhibition [8]: inactive
SMILES: O=C(O)c1ccc2[nH]cc(Cc3c[nH]c4ccc(C(=O)O)cc34)c2c1

Emax [1]: -10%
pEC50 [2]: < 5.00
pEC50 [3]: < 5.00
Emax [4]: 10%
inhibition [5]: inactive
Activity [6]: inactive
Activity [7]: inactive
inhibition [8]: inactive
SMILES: c1ccc2c(C(c3c[nH]c4ccccc34)c3c[nH]c4ccccc34)c[nH]c2c1

Emax [1]: 110%
pEC50 [2]: 6.48
pEC50 [3]: 5.91
Emax [4]: 108%
Activity [6]: inactive
Activity [7]: inactive
pEC50 [9]: 5.19
inhibition [8]: inactive
SMILES: Fc1cccc2[nH]cc(Cc3c[nH]c4cccc(F)c34)c12

Emax [1]: 7%
pEC50 [2]: < 5.00
pEC50 [3]: < 5.00
Emax [4]: -31%
inhibition [5]: inactive
Activity [6]: inactive
Activity [7]: inactive
inhibition [8]: inactive
SMILES: COc1ccc2[nH]cc(C=C3C(=O)Nc4ccc(F)cc43)c2c1

Emax [1]: 119%
pEC50 [2]: 6.43 to 6.44
pEC50 [3]: 5.92
Emax [4]: 103%
Activity [6]: inactive
Activity [7]: inactive
inhibition [8]: inactive
SMILES: COc1ccc2[nH]cc(Cc3c[nH]c4ccc(OC)cc34)c2c1

Emax [1]: 97%
pEC50 [2]: 5.72
pEC50 [3]: 5.19
Emax [4]: 110%
Activity [6]: inactive
Activity [7]: inactive
inhibition [8]: inactive
SMILES: COc1ccc2[nH]cc(Cc3c[nH]c4ccccc34)c2c1

Emax [1]: 111%
pEC50 [2]: 5.94
pEC50 [3]: < 5.00
Emax [4]: 25%
Activity [6]: inactive
Activity [7]: inactive
inhibition [8]: inactive
SMILES: Clc1cccc2[nH]cc(Cc3c[nH]c4cccc(Cl)c34)c12

Emax [1]: 123%
pEC50 [2]: 6.42
pEC50 [3]: < 5.00
Emax [4]: -2%
Activity [6]: inactive
Activity [7]: inactive
inhibition [8]: inactive
SMILES: Fc1ccc2[nH]cc(Cc3c[nH]c4ccc(F)c(F)c34)c2c1F

Emax [1]: 104%
pEC50 [2]: 6.26
pEC50 [3]: 4.72
Emax [4]: 161%
Activity [6]: inactive
Activity [7]: inactive
inhibition [8]: inactive
SMILES: O=C(c1c[nH]c2ccccc12)c1c[nH]c2ccccc12
